High-throughput results (PubChem BioAssay)
The list is not random: actives were taken first. Their share in the collection is about 4.7%.
ADAM10 inh = inhibitors of human ADAM10; inhibition, % at 7 µM; AID 720582; 370,000 tested, 0.62% active; recombinant ADAM10, EDANS/DABCYL FRET peptide cleavage, 3 h;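 active means inhibition above a per-campaign cutoff equal to the mean of compounds falling between control-based bounds plus 3 SD, cut at about 20% in these data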;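 further: 0% = DMSO wells while the 100% control is not disclosed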
Target sequence (O14672 214-748 limits assumed): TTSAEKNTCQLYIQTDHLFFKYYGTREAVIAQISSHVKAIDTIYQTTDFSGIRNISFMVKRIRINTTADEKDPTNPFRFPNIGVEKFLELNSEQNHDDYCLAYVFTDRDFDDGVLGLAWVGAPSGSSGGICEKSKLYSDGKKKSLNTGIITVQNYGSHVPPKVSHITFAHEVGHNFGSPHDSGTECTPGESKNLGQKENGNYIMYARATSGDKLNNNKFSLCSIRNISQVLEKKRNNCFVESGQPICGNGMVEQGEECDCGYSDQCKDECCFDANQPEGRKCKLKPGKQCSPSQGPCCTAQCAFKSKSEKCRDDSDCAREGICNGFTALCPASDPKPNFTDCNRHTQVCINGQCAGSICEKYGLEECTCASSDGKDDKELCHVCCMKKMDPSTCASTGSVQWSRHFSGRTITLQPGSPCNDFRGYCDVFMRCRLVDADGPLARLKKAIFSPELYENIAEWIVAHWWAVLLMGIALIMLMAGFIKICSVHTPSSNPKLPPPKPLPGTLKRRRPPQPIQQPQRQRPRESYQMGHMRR
MT1-MMP act inh = blocks activation of human MT1-MMP; P50281; GFP/RFP ratio change, % at 20 µM; HT1080 RFP-PRO-GFP cells, GFP/RFP ratio fluorescence, overnight; percent of plate control window, DMSO zero; 360,000 tested, 0.061% active;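 active means GFP/RFP ratio change of at least 30% with cell ATP level not reduced by more than half and red fluorescence within 50% of control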
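Compound: 20 µM single dose, 1% DMSO / System: HT1080 RFP-PRO-GFP cells / Controls: DMSO and RFP-L50D-GFP cell wells / Read-out basis: GFP/RFP fluorescence ratio / Schedule: overnight compound exposure at 37 °C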
GRIN3A LBD mod = NR3A (human) ligand-binding domain modulation; NR3A LBD differential scanning fluorimetry, Tm shift; 0% = protein alone, 100% = glycine-bound protein; Tm shift relative to glycine control, % at 25 µM; 340,000 tested, 2.5% active; AID 1259313;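 active means melting temperature shift of at least 10% of the positive control shift, at one fixed dose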
MPTP block = permeability transition pore inhibition. isolated mouse mitochondria, Ca2+ swelling absorbance, 30 min. inhibition, % at 10 µM. 360,000 tested, 1.4% active;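 active means inhibition of 50% or more, scaled per plate between neutral and stimulator controls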;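 further: 0% = DMSO wells given calcium and 100% = 1 mM EGTA wells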
SKN-1 block = inhibitors of C. elegans SKN-1; C. elegans VP596 Pgst-4::GFP/RFP ratio, acrylamide-induced, 24 h; inhibition, % at 21.8 µM; 360,000 tested, 0.49% active;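 active means interference check ratio from 0.5 to 1.5 plus GFP to RFP signal ratio inhibition reaching or exceeding a fixed threshold, cut at about 30% in these data, passing the limit was not always enough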
ADAM17 inh = ADAM17 inhibition, QFRET primary screen | P78536 | recombinant ADAM17, EDANS/DABCYL FRET peptide cleavage | inhibition, % at 6.95 µM | 370,000 tested, 0.83% active | AID 720648;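 active means inhibition above the mean of compounds lying between control limits plus 3 SD, set per campaign, cut at about 8.5% in these data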;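 further: 0% = DMSO-only wells as the low control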
Active calls of the source: *.

`CNC(=O)c1c(NC(=O)CCS(=O)(=O)c2ccc(Cl)cc2)sc2c1CCN(C(=O)OC)C2` gave ADAM10 inh -21.0, MT1-MMP act inh 0.6, GRIN3A LBD mod 10.1*, MPTP block -0.5, SKN-1 block 13.4 and ADAM17 inh -8.4.
Cc1cc(C(=O)NNC(=O)Nc2ccccc2)no1 was read as ADAM10 inh -4.2, GRIN3A LBD mod -0.1, MPTP block 0.8, SKN-1 block 0.8 and ADAM17 inh -5.6.
`O=C(NNc1ccccc1F)C1CCC1` gave ADAM10 inh -4.9, MT1-MMP act inh -1.9, GRIN3A LBD mod 0.9, MPTP block 1.0, SKN-1 block -7.8 and ADAM17 inh -1.6.
For COc1ccc(-c2ccc(CN3C(C(C)C)C(=O)N(Cc4cn(Cc5ccco5)nn4)CCS3(=O)=O)cc2)cc1 (stereo not drawn) the results were ADAM10 inh 9.4, MT1-MMP act inh -0.8, MPTP block -1.1, SKN-1 block 3.8 and ADAM17 inh 7.2.
Screening O=C(NCc1cccnc1)c1cc(-c2ccccc2)on1 returned ADAM10 inh -1.2, MT1-MMP act inh 15.7, GRIN3A LBD mod 10.5*, MPTP block -0.2, SKN-1 block 8.4 and ADAM17 inh -2.4.
`CCN1CCN(C(=O)CN(Cc2ccccc2)S(C)(=O)=O)CC1` gave ADAM10 inh 2.4, MT1-MMP act inh 0.5, GRIN3A LBD mod 1.0, MPTP block -0.7, SKN-1 block -6.1 and ADAM17 inh 0.2.
`CC1CCc2c(sc(Nc3nc4c(F)cccc4s3)c2C(N)=O)C1` (stereo not drawn) gave ADAM10 inh -133.0, MT1-MMP act inh -19.2, GRIN3A LBD mod 11.8*, MPTP block 48.6, SKN-1 block 4.6 and ADAM17 inh -48.5.
For COc1ccc(C)cc1NC(=O)c1cccc(C(=O)Nc2cc(C)ccc2OC)c1 the results were ADAM10 inh -10.1, MT1-MMP act inh -0.1, GRIN3A LBD mod -10.1, MPTP block 0.5, SKN-1 block -4.3 and ADAM17 inh -4.5.
Screening CCc1ccc(-n2c(SCC(=O)Nc3cc(C)[nH]n3)nc3[nH]ncc3c2=O)cc1 returned ADAM10 inh -1.6, MT1-MMP act inh 0.2, GRIN3A LBD mod 0.6, MPTP block -3.7, SKN-1 block 39.4* and ADAM17 inh -0.2.
`C[C@H](CO)N1C[C@H](C)[C@@H](CN(C)C(=O)Nc2ccc(F)cc2)OCc2cnnn2CCCC1=O` gave ADAM10 inh -8.9, MT1-MMP act inh 1.6, MPTP block 0.9, SKN-1 block 7.1 and ADAM17 inh -3.3.
Screening Nc1ccc(C(=O)N/N=C/c2cn(Cc3ccc(F)cc3)c3ccccc23)cc1 returned ADAM10 inh -11.5, MT1-MMP act inh 4.3, GRIN3A LBD mod 15.6*, MPTP block 0.3, SKN-1 block 7.9 and ADAM17 inh -4.5.
CCn1c(CSc2n[nH]c(N)n2)nc2cc(C(=O)O)ccc21 was read as ADAM10 inh -12.3, MT1-MMP act inh 23.6, GRIN3A LBD mod -1.6, MPTP block 0.1, SKN-1 block 37.1* and ADAM17 inh -3.8.
`C[C@H]1[C@H](NCc2cccnc2)CC[C@@]23CCCN2C(=O)CCC[C@@H]13` gave ADAM10 inh 1.0 and ADAM17 inh -1.4.
Screening CC1CCN(CCOc2cccc(Br)c2)CC1 returned ADAM10 inh 11.0, MT1-MMP act inh 1.8, GRIN3A LBD mod 10.6*, MPTP block -0.3, SKN-1 block 3.1 and ADAM17 inh 0.4.
CN(N=Nc1cccc([N+](=O)[O-])c1)c1ccccc1 was read as ADAM10 inh -2.6, MT1-MMP act inh 0.6, GRIN3A LBD mod -2.4, MPTP block -0.3, SKN-1 block 48.0* and ADAM17 inh -4.8.
For CCOC(=O)N1CCN(C(=O)c2ccc(OC)c(OC)c2)CC1 the results were ADAM10 inh -32.4, MT1-MMP act inh 2.4, GRIN3A LBD mod 1.8, MPTP block 0.1, SKN-1 block -6.5 and ADAM17 inh -2.6.
`O=C(c1ccc(S(=O)(=O)NCc2ccco2)cc1)N1CCN(c2ccc(F)cc2)CC1` gave ADAM10 inh -7.5, MT1-MMP act inh 2.8, GRIN3A LBD mod -2.1, MPTP block 0.2, SKN-1 block 33.0* and ADAM17 inh -2.6.
Cc1ccc([N+](=O)[O-])cc1N(CC(=O)Nc1ccc(S(=O)(=O)Nc2cccc(C(F)(F)F)c2)cc1)S(C)(=O)=O was read as ADAM10 inh 48.8*, MT1-MMP act inh -2.7, GRIN3A LBD mod 12.3*, MPTP block -3.8, SKN-1 block -8.5 and ADAM17 inh 24.7*.
`CN(C)/C=C/C(=O)c1cnc(-c2ccccc2Cl)s1` gave ADAM10 inh -2.5, MT1-MMP act inh -7.4, GRIN3A LBD mod -5.3, MPTP block -0.7, SKN-1 block 2.4 and ADAM17 inh -0.5.
`Cc1cccc2cc(CN(Cc3ccccc3)C(=S)NCCCN(C)C)c(=O)[nH]c12` gave ADAM10 inh -14.8, MT1-MMP act inh 1.0, GRIN3A LBD mod 2.2, MPTP block 3.8, SKN-1 block -2.2 and ADAM17 inh -2.8.
`CCc1ccc(S(=O)(=O)ON2C(=O)c3ccccc3C2=O)cc1` gave ADAM10 inh -84.9, MT1-MMP act inh 1.1, GRIN3A LBD mod 16.2*, MPTP block 1.4, SKN-1 block -8.1 and ADAM17 inh -26.1.
`CCOC(=O)Cc1cc(=O)[nH]c(/N=C(\N)Nc2ccc(C)c(C)c2)n1` gave ADAM10 inh 2.5, MT1-MMP act inh -5.7, GRIN3A LBD mod -0.8, MPTP block -0.9, SKN-1 block -0.1 and ADAM17 inh -0.5.
For COc1ccc(-c2cc(C(=O)NCc3cccnc3)no2)cc1 the results were ADAM10 inh -6.6, MT1-MMP act inh 0.4, GRIN3A LBD mod -1.1, MPTP block -1.3, SKN-1 block 12.4 and ADAM17 inh -6.7.
Clc1ccc(Oc2nc(N3CCOCC3)nc(N3CCOCC3)n2)c(C2CCCCC2)c1 was read as ADAM10 inh 3.9, MT1-MMP act inh -0.2, GRIN3A LBD mod 3.4, MPTP block 1.5, SKN-1 block 2.1 and ADAM17 inh -3.6.
`COc1ccc(Nc2cc(Cl)nc(N)n2)cc1` gave ADAM10 inh -1.1, MT1-MMP act inh 1.1, GRIN3A LBD mod -0.4, MPTP block -0.1, SKN-1 block 15.0 and ADAM17 inh -2.2.
`CCOC(=O)c1sc(=S)n(Cc2ccccc2)c1C` gave ADAM10 inh 2.4, MT1-MMP act inh -1.5, GRIN3A LBD mod 13.5*, MPTP block -3.4, SKN-1 block -6.0 and ADAM17 inh -2.7.
O=[N+]([O-])c1ccc(N2CCCCC2)nc1N1CCCCC1 was read as ADAM10 inh -2.1, MT1-MMP act inh 3.8, GRIN3A LBD mod 2.4, MPTP block 4.5, SKN-1 block 18.2 and ADAM17 inh 0.6.
Cc1cc(C)c2nc(C(F)(F)F)nc(N3CCN(C(=O)c4ccco4)CC3)c2c1 was read as ADAM10 inh -6.2, MT1-MMP act inh -10.2, GRIN3A LBD mod -10.4, MPTP block 0.8, SKN-1 block 36.3* and ADAM17 inh -2.7.
